# Source: ChEMBL document CHEMBL4513216, “Probing the Open Global Health Chemical Diversity Library for Multistage-Active Starting Points for Next-Generation Antimalarials” (ACS Infect Dis, 2020)
# Assay: Toxicity liver stage against HepG2, at 10uM
# Type: cell-based
# Design: test concentration 10 uM, cell line HepG2-A16-CD81EGFP
# Details: human, HepG2-A16-CD81EGFP cells; read-out: INHIBITION
# Method in brief: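 Uninfected HepG2-A16-CD81EGFP cells, 3 × 10^3 per well, 1536-well, plated on prespotted compound at 10 μM final, parasite-free screening media added to match infected plates; puromycin 10 μM positive, DMSO 0.5% negative; run in parallel with 48 h PbLuc assay at 37 °C, 5% CO2; viability by CellTiter-Glo luminescence, normalized to controls.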
structure (smiles),measurement,value
O=C(CCn1cccn1)NCCOc1cccc(Cl)c1,cytotoxicity at 10 µM,-2.48%
c1cc(-c2c[nH]c([C@@H]3COCCN3Cc3ncc[nH]3)n2)ccn1,cytotoxicity at 10 µM,4.99%
COCCNC(=O)c1ccc2c(=O)n3c(nc2c1)CCCC3,cytotoxicity at 10 µM,10%
CCCOc1c(Cl)cc(C(=O)N2CCOC23CCN(C)CC3)cc1Cl,cytotoxicity at 10 µM,8.17%
O=C1CSC(c2ccc(Cl)cc2Cl)c2c(n(C3CCOCC3)[nH]c2=O)N1 (centres undefined),cytotoxicity at 10 µM,-7.92%
N#Cc1cccnc1OC1CCN(S(=O)(=O)c2c(F)cccc2F)CC1,cytotoxicity at 10 µM,5.45%
CS(=O)(=O)CC(=O)NCC1OCCc2cn(CC3CC3)nc21 (centres undefined),cytotoxicity at 10 µM,3.45%
Cc1c(C)n(Cc2ccccn2)c2nc3c(c(N)c12)CCCCC3,cytotoxicity at 10 µM,3.3%
CCc1cnc2c(c1NCc1cccc(OC)c1)c(=O)n(C)c(=O)n2C,cytotoxicity at 10 µM,24.8%
COCCC(=O)N1CCCC2(CCC(=O)N2CCOC)CC1 (centres undefined),cytotoxicity at 10 µM,2.52%
CCOc1ccc(N2CCCN=C2NC(=O)c2cccc(OC)c2)cc1,cytotoxicity at 10 µM,5.2%
CCn1cc(CNC(=O)CCn2ncc3c(Cl)cccc32)cn1,cytotoxicity at 10 µM,10.9%
CCN(CC)C(=O)c1nnsc1-c1ccc(C)cc1,cytotoxicity at 10 µM,3.14%
Cc1nn(C)c(C)c1S(=O)(=O)N(C)Cc1nn(C)c(Cl)c1Cl,cytotoxicity at 10 µM,-3.78%
CS(=O)(=O)N1CC2(CCCN(CC3CC3)C2)Cc2ccccc21 (centres undefined),cytotoxicity at 10 µM,2.85%
COCc1ccc(CNc2cnn(C(C)(C)C)c(=O)c2Cl)cc1,cytotoxicity at 10 µM,60.9%
O=C(Nc1c(N2CCCC2)cccc1N1CCCC1)c1ccccn1,cytotoxicity at 10 µM,-25.7%
O=C1OCCN1CCSc1nnnn1C1CCOCC1,cytotoxicity at 10 µM,-48.4%
Cc1n[nH]cc1CNC(=O)CCCc1cccs1,cytotoxicity at 10 µM,-52.3%
OCCOc1cc(F)ccc1NCc1cccc(F)c1F,cytotoxicity at 10 µM,-6.14%
O=C1CC[C@H](C(=O)N(CCc2ccccc2)C2CCOC2)N1 (some centres undefined),cytotoxicity at 10 µM,1.15%
CN(Cc1nnc2ccccn12)C(=O)CCC1CCCC1,cytotoxicity at 10 µM,-2.94%
CN(Cc1ccsc1)C(=O)CNC(=O)N1CCc2ccccc2C1,cytotoxicity at 10 µM,-2.9%
CNC(=O)Cc1ccccc1NC(=O)N[C@H]1c2ccccc2C[C@H]1O,cytotoxicity at 10 µM,-36.1%
COC(=O)C(NC(=O)c1cc(F)cc(F)c1)c1cccnc1 (centres undefined),cytotoxicity at 10 µM,-39.1%
CCC(CNC(=O)Cc1cc(C)on1)Oc1cccc(F)c1 (centres undefined),cytotoxicity at 10 µM,-48.2%
COCCOCCC(=O)N1CCC(c2ccccc2C)C1 (centres undefined),cytotoxicity at 10 µM,-9.46%
CCSCCC(C)N(C)C(=O)c1cc(C)no1 (centres undefined),cytotoxicity at 10 µM,-9.99%
CNS(=O)(=O)c1cccc(C(C)NCc2ccco2)c1 (centres undefined),cytotoxicity at 10 µM,4.61%
Nc1ccnc(CNc2cc(F)ccc2OCC2CCCO2)n1 (centres undefined),cytotoxicity at 10 µM,17.4%
CN1CCN(Cc2ccccc2CNC(=O)c2ccc(Cl)cc2F)CC1,cytotoxicity at 10 µM,15.5%
NS(=O)(=O)N1CCc2ccc(NC(=O)Cc3ccccc3F)cc21,cytotoxicity at 10 µM,1.17%
OC1CCCN(Cc2ccc(F)c3cccnc23)C1 (centres undefined),cytotoxicity at 10 µM,4.75%
Cc1ccc(-c2ccc(C(=O)NCCS(N)(=O)=O)c(F)c2)cc1,cytotoxicity at 10 µM,11.3%
Cc1nc(N2CCCC(N3CCCC3)C2)c2cnn(C)c2n1 (centres undefined),cytotoxicity at 10 µM,-4.07%
CC(C)CCNC(=O)c1ccc(Cl)c(NS(C)(=O)=O)c1,cytotoxicity at 10 µM,2.2%
CN(C)C(=O)c1cccc(C[S+]([O-])CC(=O)NC2CCCC2)c1 (centres undefined),cytotoxicity at 10 µM,5.79%
CC(=O)N1CCCc2ccc(S(=O)(=O)N3CCCCC3C)cc21 (centres undefined),cytotoxicity at 10 µM,-15.1%
Cc1cc(CCC(=O)NCc2ncc[nH]2)ccc1Br,cytotoxicity at 10 µM,-18.1%
CC(C)c1nsc(N2CCC(OCCN3CCOCC3)CC2)n1,cytotoxicity at 10 µM,-14.2%
Cc1ccnc(NC(=O)C2CCN(CCCc3cn[nH]c3)CC2)c1,cytotoxicity at 10 µM,-49%
COc1cccc(C(O)CN2CCN(C(=O)CCC(C)C)CC2)c1 (centres undefined),cytotoxicity at 10 µM,-46.9%
CC(=O)N1CCCCCC1C1CCN(Cc2nc(C3CC3)no2)CC1 (centres undefined),cytotoxicity at 10 µM,-56.4%
CCNC(=O)N(C)Cc1ccc(SC)c(OC)c1,cytotoxicity at 10 µM,-13.1%
CC(c1nc(C2CC2)no1)N1CCN(c2ccc(C#N)cn2)CC1 (centres undefined),cytotoxicity at 10 µM,1.18%
Cc1oncc1C(=O)N1CC[C@H]2[C@@H]1CCC(=O)N2CC1CC1,cytotoxicity at 10 µM,6.42%
Cc1ccc2c(n1)N(CC1CC1)CCN(Cc1cnn(C)c1)C2,cytotoxicity at 10 µM,-2.91%
CN(C)C(=O)[C@H]1CCS(=O)(=O)[C@@H]2CN(c3ncc(F)cn3)C[C@H]12,cytotoxicity at 10 µM,-100%
O=S(=O)(C1CC1)N1CCC2(CN(c3ncccn3)C2)C1,cytotoxicity at 10 µM,-98.4%
Cc1ccc(CN2Cc3cnn(C)c3C(COCC3CC3)C2)o1 (centres undefined),cytotoxicity at 10 µM,-78.5%
O=C1[C@@H]2CCN(Cc3ccoc3)C[C@@H]2OCCN1c1cccnc1,cytotoxicity at 10 µM,-74.6%
Fc1cccc(-c2nnn3c2COC(CNc2ncccn2)C3)c1 (centres undefined),cytotoxicity at 10 µM,-65.3%
OC[C@H]1CCCN1c1nccc(-c2c[nH]nc2C2CCCCC2)n1,cytotoxicity at 10 µM,-2.5%
Cc1ccc(OCCN(C)Cc2nccn2C)c(C)c1,cytotoxicity at 10 µM,5.51%
O=C1NCCN(C(=O)c2cn3ccsc3n2)C1Cc1ccccc1 (centres undefined),cytotoxicity at 10 µM,-9.51%
COc1ccc(-c2nccn2CCN2CCCCC2)c(OC)c1OC,cytotoxicity at 10 µM,4.74%
CC(C)CN(Cc1ccccn1)Cc1ccccc1OCC(=O)O,cytotoxicity at 10 µM,-12.7%
CCc1nc(C)c(-c2nccn2CC2CC(=O)N(CC)C2)[nH]1 (centres undefined),cytotoxicity at 10 µM,0.361%
CCc1cc(C(=O)N[C@H]2CN(CCS(C)(=O)=O)C[C@@H]2C2CC2)[nH]n1,cytotoxicity at 10 µM,3.91%
CC(C)c1cc(N[C@H](C(N)=O)C(C)C)n2nccc2n1,cytotoxicity at 10 µM,-1.56%
O=C1O[C@@H]2CN(Cc3cc4ccccc4o3)C[C@@H]2N1Cc1ccccn1,cytotoxicity at 10 µM,5.16%
Cc1cnccc1CN(C)C(=O)c1ccc(Cn2cnnn2)cc1,cytotoxicity at 10 µM,8.15%
O=C(Nc1ccccc1-c1ccccc1)N1C[C@@H]2CNC[C@]2(C(=O)O)C1,cytotoxicity at 10 µM,-40.5%
COc1cc(C)c(-c2ccc(F)c3c2OC(CN)C3)cc1C (centres undefined),cytotoxicity at 10 µM,20.3%
Cc1ccccc1C(CNC(=O)CSc1nnc(N)s1)N(C)C (centres undefined),cytotoxicity at 10 µM,12%
C[C@@H]1CN(C(=O)CCN2CCOCC2)CC[C@]1(C)O,cytotoxicity at 10 µM,-0.51%
CCc1[nH]c2c(CNc3nccc(N)n3)cc(F)cc2c1C,cytotoxicity at 10 µM,-8.36%
CSCC[C@H](NC(C)=O)C(=O)N(C)Cc1ccc(-n2cccn2)cc1,cytotoxicity at 10 µM,-122%
CN(Cc1csc(-c2cccs2)n1)C(=O)CN1CCOC1=O,cytotoxicity at 10 µM,-0.811%
COc1ccc(C(=O)N2CC[C@](C)(O)[C@H](C)C2)cc1N1CCOCC1,cytotoxicity at 10 µM,14.9%
Cn1ncc2c(N[C@@H]3CS(=O)(=O)C[C@H]3O)nc(C(C)(C)C)nc21,cytotoxicity at 10 µM,-1.32%
CNC(=O)[C@@H]1C[C@@H](NC(=O)CSc2ccccc2)CN1C1CCOCC1,cytotoxicity at 10 µM,2.14%
O=C1CC(NS(=O)(=O)NCc2ccccc2)CN1c1ccccc1Cl (centres undefined),cytotoxicity at 10 µM,-5.68%
COC(=O)c1ccc(N2CCN(C(=O)c3ccn(C)c(=O)c3)CC2)cc1,cytotoxicity at 10 µM,2.7%
CCc1cc(N[C@@H](CO)C(N)=O)n2nc(C)c(C)c2n1,cytotoxicity at 10 µM,-13.4%
COCc1ncc(CN2CCC3(CCC(=O)N(CC(C)O)C3)CC2)cn1 (centres undefined),cytotoxicity at 10 µM,-123%
CCC[C@@H]1CN(Cc2cc3c(cc2OC)OCCO3)C[C@H]1C(=O)O,cytotoxicity at 10 µM,-9.47%
Cc1cnc(NC(C)Cc2cccnc2)nc1N(C)C (centres undefined),cytotoxicity at 10 µM,-4.03%
C[C@@H]1CN(CC(C)(C)N2CCOCC2)C[C@@]1(O)C1CC1,cytotoxicity at 10 µM,2.93%
CC(=O)NCc1nnc2n1CCN(c1nc(C)nc3sccc13)CC2,cytotoxicity at 10 µM,15.5%
c1cc(-c2cnccn2)cc(-c2ccn(CCN3CCCC3)n2)c1,cytotoxicity at 10 µM,-11.5%
Clc1ccccc1C1(c2ccnc(-c3ccncc3)n2)CCNCC1,cytotoxicity at 10 µM,-8.16%
CN1CC(c2ccccc2)CC12CCN(C(=O)c1c(Cl)cnn1C)CC2 (centres undefined),cytotoxicity at 10 µM,-17%
CSc1ccccc1CN1CCn2nc(CNC(C)=O)cc2C1,cytotoxicity at 10 µM,-17%
c1ccc2nc(CN3CCCC3c3noc(C4CC4)n3)ccc2c1 (centres undefined),cytotoxicity at 10 µM,-5.48%
COc1ccc(C2CCCN2C(=O)NCCCn2ccnc2)cc1 (centres undefined),cytotoxicity at 10 µM,-13.4%
Cc1ccc(NC2CCN(C(=O)c3cccc4[nH]ncc34)CC2)nn1,cytotoxicity at 10 µM,-13.7%
OCCn1cc(CN2CCN(CCOCC(F)(F)F)CC2)cn1,cytotoxicity at 10 µM,-10.7%
COCCCN1CCCN(C(C)c2nc(C3CC3)no2)CC1 (centres undefined),cytotoxicity at 10 µM,-8.77%
CC(C)c1ccc(O)c(C(=O)N2CCN(Cc3cscn3)CC2)c1,cytotoxicity at 10 µM,-3.24%
Cc1cc(C)c(OCC(=O)NS(=O)(=O)c2c(C)noc2C)c(C)c1,cytotoxicity at 10 µM,-6.64%
c1ccc(-n2ccnc2)c(CNCC2CNc3ccnn3C2)c1 (centres undefined),cytotoxicity at 10 µM,-8.11%
O=C(NCCc1coc(-c2ccc(F)cc2)n1)NC1CCC(O)CC1 (centres undefined),cytotoxicity at 10 µM,7.96%
Cc1sc2c(C3CCNCC3)nc(Nc3cccc(F)c3)n2c1C,cytotoxicity at 10 µM,-0.775%
Fc1ccc(OCCCNC2=NCCN2)cc1,cytotoxicity at 10 µM,5.08%
CCCOc1ccccc1CN[C@@H]1CCC[C@H]1Cc1cc(C)no1,cytotoxicity at 10 µM,-6.86%
CO[C@@H]1CCN(C(=O)Cc2ccc(F)cc2)[C@@H]1Cc1cccnc1,cytotoxicity at 10 µM,10.1%
Cc1cc2c(=O)n3c(nc2s1)CCN(Cc1[nH]cnc1C)CC3,cytotoxicity at 10 µM,-9.9%
CN1CCN(C2COC3(CCN(Cc4ccc(F)cc4)CC3)C2)CC1 (centres undefined),cytotoxicity at 10 µM,-97.4%
CC1c2ncc(Cn3cccn3)n2CCN1Cc1ccc(F)cc1 (centres undefined),cytotoxicity at 10 µM,-107%
CCN1CCOCC12CCN(c1nccs1)CC2,cytotoxicity at 10 µM,-107%
CCO[C@@H]1CC[C@H]2[C@H]1OCCN2CC1CCC1,cytotoxicity at 10 µM,11.2%
Cc1ccc(CN2CCC3(CC2)CC(c2cccnc2)C(=O)N3C)o1 (centres undefined),cytotoxicity at 10 µM,-2.71%
CN1CCO[C@H]2CN(C(=O)c3ccoc3)C[C@H]21,cytotoxicity at 10 µM,-80.6%
O=C(NC1CCCC1)[C@@H]1C[C@@H]2CCN(Cc3ccoc3)C[C@H]2O1,cytotoxicity at 10 µM,-110%
COCCN1C(=O)C[C@H]2[C@H]1CCN2Cc1ccccc1,cytotoxicity at 10 µM,-71.5%
O=C(NCCc1cccs1)[C@]12COC[C@H]1CN(Cc1ccncc1)C2,cytotoxicity at 10 µM,-114%
Cc1ccc(C2c3c(n[nH]c3C)N=C3COC(=O)C32)cc1C (centres undefined),cytotoxicity at 10 µM,74.9%
O=C(Nc1ccccc1)N1C[C@@H]2C[C@H](C(=O)N3CCOCC3)[C@H](C1)O2,cytotoxicity at 10 µM,7.53%
